Measurements taken from publication PMC9585524 (ACS Bio & Med Chem Au, 2022).
Entries after “also recorded” stand apart in the source; their conditions may differ.

How the values were obtained:
hSphK2 = biological target: T1, hSphK2 (Homo sapiens, UniProt Q9NRA0); assay type: biochemical
T1 sequence (Q9NRA0 1-618 isoform Q9NRA0-2): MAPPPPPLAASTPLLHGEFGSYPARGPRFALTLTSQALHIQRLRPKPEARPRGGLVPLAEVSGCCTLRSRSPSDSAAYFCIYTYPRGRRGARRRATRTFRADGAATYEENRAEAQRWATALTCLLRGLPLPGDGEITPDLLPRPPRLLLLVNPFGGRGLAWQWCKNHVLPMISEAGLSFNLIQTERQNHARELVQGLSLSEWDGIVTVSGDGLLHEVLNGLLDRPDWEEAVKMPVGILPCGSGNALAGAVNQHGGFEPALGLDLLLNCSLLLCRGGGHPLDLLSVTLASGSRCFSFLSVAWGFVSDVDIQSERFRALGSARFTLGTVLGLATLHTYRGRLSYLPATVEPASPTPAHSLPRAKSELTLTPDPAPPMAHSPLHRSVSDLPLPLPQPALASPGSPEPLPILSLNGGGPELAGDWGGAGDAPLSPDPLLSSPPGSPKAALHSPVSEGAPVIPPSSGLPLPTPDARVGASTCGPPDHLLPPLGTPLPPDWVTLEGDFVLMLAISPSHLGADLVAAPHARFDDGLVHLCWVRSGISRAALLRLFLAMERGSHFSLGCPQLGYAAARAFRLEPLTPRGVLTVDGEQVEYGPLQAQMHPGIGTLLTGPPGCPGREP

U937 cells = assay: S1P levels in U937 cells by LC-MS/MS; assay type: cell-based, human; conditions: varying concentrations of 14c, 2 h, Figure 5A, duplicate
How it was run: (§1)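 U937 cells were grown in RPMI 1640 with 10% FBS, then moved to 0.5% FBS for 24 h. They were treated 2 h with test compound (30–1000 nM) plus 1 μM FTY720. Pellets (2–3 × 10^6 cells) were extracted in methanol/chloroform with deuterated internal standards and base-treated. S1P and FTY720-P were measured by LC-MS/MS, in duplicate.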

SphK2 in U937 cells = assay: FTY720-P levels in U937 cells; assay type: cell-based, human; conditions: 1 μM FTY720 and 14c at 30–1000 nM, Figure 5B, duplicate
How it was run: as §1

blood S1P = assay: Blood S1P in C57BL/6 mice after a single intraperitoneal dose, LC-MS/MS; assay type: in vivo; conditions: for S1P levels in blood: 5 mg/kg single intraperitoneal injection
How it was run: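 Male C57BL/6J mice in groups of four received 5 mg/kg test compound i.p. in 2% hydroxypropyl-β-cyclodextrin, and controls got an equal volume of vehicle. Blood was drawn at set times, with the earliest 1–2 min post-dose. Whole blood (10 μL) was extracted in methanol/chloroform with d7-S1P/d7-sphingosine internal standards (48 °C, 16 h), then treated with KOH/methanol. S1P was quantified by LC-MS/MS MRM (380.4 → 264.4).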

estrogen receptors = conditions: cited from earlier work

Compound	selectivity for SphK2 over SphK1 (hSphK2) [fold]	S1P levels in U937 cells (U937 cells)	FTY720-P levels in U937 cells (SphK2 in U937 cells)	S1P levels in blood (blood S1P; 4 h post dosing)	S1P levels in blood (blood S1P; after 24 h)	circulating (blood) S1P levels (blood S1P; mice, 5 mg/kg, overall statement)	action at estrogen receptors (estrogen receptors)
Cl.N=C(N)N1CCC[C@H]1c1nc(-c2ccc(CCC3CCCCC3)c(C(F)(F)F)c2)no1 [14c, (S)-2-(3-(4-(2-Cyclohexylethyl)-3-(trifluoromethyl)phenyl)-1,2,4-oxadiazol-5-yl)pyrrolidine-1-carboximidamide Hydrochloride]	~200	dose-dependent decrease	concentration-dependent decrease	doubling	returning close to baseline	sustained increase; also recorded: profound increases	
O=C(NCc1ccncc1)C12CC3CC(C1)CC(c1ccc(Cl)cc1)(C3)C2 [compound 1]							tamoxifen-mimetic
